SMARCA2 activ: activators of SMARCA2 function | MG213 cells, MMTV-luciferase reporter, dexamethasone, overnight | hit rate 1% among 370,000 | AID 652017 | activation, % at 9.1 µM; in the data active = activation above about 7.8%;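 note: 0% = vehicle wells and 100% = reference activator wells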
SR-BI uptake up: SR-BI HDL lipid transfer activation; hit rate 0.096% among 320,000; AID 504775; activation, % at 12.5 µM; CHO ldlA[mSR-BI] cells, DiI-HDL uptake fluorescence, 3 h; 100 = double the neutral-control signal;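 active = mean replicate activation of at least 60% and every replicate at or above 60%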;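 note: 0% = median plate neutral-control signal and 100% = twice that signal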
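System: CHO ldlA[mSR-BI] cells / Medium: HEPES-buffered (25 mM, pH 7.4) F12 plus 0.5% BSA / Probe or stimulus: labelled HDL, 10 µg/mL / Doses: single compound concentration, delivered by pin transfer / Schedule: 3 h, 37 °C / Measured by: DiI fluorescence, bottom read / Measure: cell-associated DiI fluorescence as measure of HDL uptake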
SR-BI DiI inh: inhibitors of mouse SR-BI mediated HDL lipid uptake; Q61009; ldlA[mSR-BI] CHO cells, DiI-HDL uptake fluorescence, 3 h; inhibition, % at 12.5 µM; hit rate 0.96% among 320,000;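 active = mean replicate inhibition of at least 70% and a set share of replicates each scoring 70 or more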;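 note: 0% = median of neutral control wells and 100% = median of positive control wells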
Target sequence (Q61009 whole entry, looked up): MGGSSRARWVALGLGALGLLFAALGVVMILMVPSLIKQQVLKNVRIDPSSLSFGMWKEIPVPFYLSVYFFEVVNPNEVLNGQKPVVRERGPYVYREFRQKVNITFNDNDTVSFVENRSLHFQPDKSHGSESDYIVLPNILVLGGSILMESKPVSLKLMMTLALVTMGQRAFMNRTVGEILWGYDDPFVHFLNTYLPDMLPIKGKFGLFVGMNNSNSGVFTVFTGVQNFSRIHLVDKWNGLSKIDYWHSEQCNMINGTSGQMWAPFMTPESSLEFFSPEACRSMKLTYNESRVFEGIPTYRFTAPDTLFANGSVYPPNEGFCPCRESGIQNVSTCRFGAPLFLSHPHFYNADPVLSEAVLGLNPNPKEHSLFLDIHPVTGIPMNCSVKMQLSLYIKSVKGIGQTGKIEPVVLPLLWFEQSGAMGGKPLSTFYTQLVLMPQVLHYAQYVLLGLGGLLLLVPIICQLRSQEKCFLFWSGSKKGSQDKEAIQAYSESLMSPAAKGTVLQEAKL
Vif imaging: HIV Vif inhibition | HEK293T cells, Vif self-association by quenched fluorescence, imaging, 24 h | inhibition, % at 7.49 µM | hit rate 0.35% among 340,000 | AID 602346; in the data active = inhibition above about 50%, passing the limit was not always enough
H9c2 TAG inh: triacylglycerol accumulation inhibition | AID 651582 | inhibition, % at 12.5 µM | H9c2 cells, Nile Red lipid (TAG) fluorescence; cells loaded with 200 µM oleic acid | hit rate 0.66% among 230,000;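 active = pattern-corrected inhibition of lipid staining of at least 50% with the nuclear-stain viability signal not falling by more than 50%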;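 note: 0% = DMSO wells and 100% = triacsin C control wells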
SMARCA2 conf: SMARCA2 activation, confirmation screen; shares compounds with SMARCA2 activ; MG213 cells, MMTV-luciferase with dexamethasone, luminescence, overnight; MG213 cells expressing E1A, Rb sequestered; DMSO wells 0%, reference activator 100%; activation, % at 9.1 µM; hit rate 30% among 3,500; AID 652260;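 active = activation above its plate's cutoff, the mean activation of tested wells plus 3 SD, cut at about 7.9% in these data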
VP16 Luc act: activates GAL4-VP16 luciferase, flagging SMARCA2 activator hits. HEK293 GAL4-VP16 pG5luc reporter, luciferase luminescence; scaled: DMSO wells 0%, SAHA wells 100%. AID 686939. hit rate 41% among 3,500. activation, % at 9.1 µM. shares compounds with SMARCA2 activ;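 active = activation above the solvent-only control well mean plus 3 SD, averaged across control plates, cut at about 5.2% in these data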
Numbers without * were called inactive; . = no result given. Sampled rows, rich in hits. Any-hit rate of the full collection: about 2.5%.

SMILES | SMARCA2 activ | SR-BI uptake up | SR-BI DiI inh | Vif imaging | H9c2 TAG inh | SMARCA2 conf | VP16 Luc act
Cc1ccccc1Cn1cc(NS(=O)(=O)c2cn(C)nc2C)cn1 | 8.8* | 15.8 | -15.8 | -0.7 | 9.8 | -1.9 | 2.0
O=C(Nc1ccccn1)c1csc2c1CCCC2 | 11.4* | -17.0 | 17.0 | -0.7 | 5.1 | 5.5 | 6.5*
CC(=O)C1CCC2C3CC=C4CC(SC(=N)N)CCC4(C)C3CCC12C (stereo not given) | 10.3* | 38.8 | -38.8 | -23.6 | 21.1 | -6.1 | 1.3
O=C(Nc1ccc2c(c1)OCCO2)C(c1cc2ccccc2o1)N1CCN(C/C=C/c2ccccc2)CC1 (stereo not given) | -7.0 | . | . | -8.2 | . | . | .
CN(CCOc1ccccc1)CC(=O)Nc1cccc(Br)c1 | -1.9 | -13.9 | 13.9 | -10.7 | -16.9 | . | .
COc1ccc(NC(=O)c2cnc3sccn3c2=O)cc1 | 8.3* | 10.9 | -10.9 | . | 2.6 | 7.8 | 5.2*
COc1ccc(-c2nc(C#N)c(NCc3cccnc3)o2)cc1OC | 10.1* | 2.8 | -2.8 | -1.8 | 3.3 | -2.2 | 2.7
COc1ccc(S(=O)(=O)NC(N)=NCCc2ccccc2)cc1 | 0.2 | 17.4 | -17.4 | 2.7 | 10.1 | . | .
N#Cc1ccccc1OCC(=O)Nc1ccc2c(c1)OCCCO2 | 5.8 | . | . | -2.4 | . | . | .
CC(C)C(c1nnnn1Cc1ccc2c(c1)OCO2)N1CCN(c2ccccc2)CC1 (stereo not given) | 0.1 | -14.6 | 14.6 | -11.8 | 34.2 | . | .
C=CCN1C(=O)c2n[nH]c(C(C)C)c2C1c1ccccc1 (stereo not given) | -2.4 | . | . | . | . | . | .
Cn1ccnc1SCC(=O)N1CCc2ccccc21 | 8.2* | -10.6 | 10.6 | 5.0 | 5.3 | 10.7* | 8.7*
C=CCN1[C@@H](CC(C)C)COc2cccc(N3CCSCC3)c2S1(=O)=O | -1.5 | . | . | . | . | . | .
CCN(CC)C(=S)SCC(=O)Nc1nc(=O)c2ccccc2s1 | 8.5* | 2.7 | -2.7 | -0.1 | . | 1.7 | 1.8
O=C(COC(=O)C12CC3CC(CC(O)(C3)C1)C2)Nc1ccc(Br)cc1F | 9.4* | 11.9 | -11.9 | 13.9 | -14.7 | 4.0 | 8.2*
O=C(Nc1ccccc1Cl)c1cc2ccccc2o/c1=N\O | 10.9* | -29.4 | 29.4 | -8.1 | . | 15.4* | 16.2*
Cc1ccc(C=C2C=C(c3ccccc3)OC2=O)cc1 | 8.6* | . | . | -2.1 | 3.1 | -0.4 | 6.1*
O=C(Nc1ccc(Cl)cc1)Nc1ccc2c(c1)OCO2 | 9.0* | -7.5 | 7.5 | -5.1 | -5.8 | 2.6 | 11.2*
Cn1c(C(=O)OCC(=O)NCc2ccco2)cc2sccc21 | 14.3* | -6.6 | 6.6 | 7.1 | . | 1.3 | 1.8
COc1ccc(CC(=O)NCCc2ccc(OC)c(OC)c2)cc1 | -0.8 | 8.2 | -8.2 | -0.9 | . | . | .
NS(=O)(=O)c1ccc(N=Nc2c(O)ccc3ccccc23)cc1 | 8.8* | -1.8 | 1.8 | -14.1 | -15.5 | -0.2 | 2.9
Cc1ccc(C2=NNC3(CCOC(C)(C)C3)S2)cc1 (stereo not given) | 10.9* | 23.1 | -23.1 | 0.9 | 18.0 | 9.9* | 3.3
CCc1ccc(-n2c(=O)c3ccccc3n(CC(=O)NCc3ccco3)c2=O)cc1 | 8.6* | -0.3 | 0.3 | -5.2 | -7.4 | -3.7 | -0.9
N#CCC(=O)N/N=C/c1cn(Cc2ccccc2C#N)c2ccccc12 | -5.3 | -49.4 | 49.4 | 6.6 | 8.3 | . | .
CC1=C(c2ccccc2)C(=O)C(C)(C)CC1=O | -2.6 | . | . | . | . | . | .
SMILES | SMARCA2 activ | SR-BI uptake up | SR-BI DiI inh | Vif imaging | H9c2 TAG inh | SMARCA2 conf | VP16 Luc act
C[C@@H]1CCCCO[C@@H](CN(C)C(=O)NC2CCCCC2)[C@@H](C)CN([C@H](C)CO)C(=O)c2cc(N(C)C)ccc2O1 | 5.9 | . | . | . | . | . | .
O=C1Nc2c(Cl)cc(Cl)cc2C12Nc1ccccc1S2 (stereo not given) | -3.7 | . | . | . | . | . | .
COc1ccccc1-c1nnc2n1N=C(c1ccc3c(c1)OCO3)CS2 | 2.6 | . | . | . | . | . | .
O=C(Nc1ccc(-c2nc3ccccc3[nH]2)cc1)C1CCCN(Cc2ccn[nH]2)C1 (stereo not given) | 17.8* | . | . | 11.4 | 13.8 | 7.0 | 4.6
O=C(O)CN1C(=O)/C(=C/C=C/c2ccccc2)SC1=S | 1.4 | 31.8 | -31.8 | -0.5 | . | . | .
COc1cccc(Cn2cc(COC(=O)N3CCCC3)nn2)c1 | -5.7 | . | . | . | . | . | .
CCSc1nnc(NC(=O)/C=C/c2ccco2)s1 | 10.4* | 0.7 | -0.7 | -5.3 | 8.5 | 6.0 | 7.8*
O=C(COC(=O)c1ccc(Cl)c(S(=O)(=O)N2CCCCC2)c1)NC1CCCCC1 | 14.6* | . | . | 0.8 | 0.3 | 1.9 | -1.4
C#CCNC(=O)c1cc2cccnc2nc1N | 2.6 | . | . | . | . | . | .
CC(=O)c1cccc(N/C=C\C(=O)c2ccc(C)cc2)c1 | 10.5* | -27.8 | 27.8 | -3.2 | 17.4 | 9.6* | 9.8*
COc1ccccc1NC(=O)c1c[nH]c2ccccc12 | 10.0* | -23.3 | 23.3 | -12.6 | . | 3.7 | 3.9
O=C(Nc1ccc(F)cc1)OCc1cn(Cc2ccc(F)c(F)c2)nn1 | 0.1 | . | . | . | . | . | .
O=C1c2cccnc2-c2ncccc21 | -5.5 | 21.2 | -21.2 | -5.6 | . | . | .
COC(=O)C1CCN(C(=O)c2oc3c(Cl)cc(C)cc3c2C)CC1 | 9.1* | -25.5 | 25.5 | -6.2 | . | 7.2 | 11.4*
CCn1cc(C(=O)N2CCN(c3ccc(F)cc3)CC2)c(=O)c2ccc(C)nc21 | -4.2 | . | . | . | . | . | .
COCCCNC(=O)c1ccc(S(=O)(=O)c2ccc(C)cc2)c(NC(C)=O)c1 | -1.8 | -14.7 | 14.7 | 3.8 | . | . | .
